The source made the active and inactive calls. No cut-off for these calls is given here.
target: T1, Cannabinoid receptor 2 (Homo sapiens, UniProt P34972); assay: Displacement of [3H]-CP-55940 from human CB2 receptor expressed in HEK293 cell membranes at 1 to 10 uM after 90 mins relative to control; conditions: not given
T1 sequence (P34972 whole entry): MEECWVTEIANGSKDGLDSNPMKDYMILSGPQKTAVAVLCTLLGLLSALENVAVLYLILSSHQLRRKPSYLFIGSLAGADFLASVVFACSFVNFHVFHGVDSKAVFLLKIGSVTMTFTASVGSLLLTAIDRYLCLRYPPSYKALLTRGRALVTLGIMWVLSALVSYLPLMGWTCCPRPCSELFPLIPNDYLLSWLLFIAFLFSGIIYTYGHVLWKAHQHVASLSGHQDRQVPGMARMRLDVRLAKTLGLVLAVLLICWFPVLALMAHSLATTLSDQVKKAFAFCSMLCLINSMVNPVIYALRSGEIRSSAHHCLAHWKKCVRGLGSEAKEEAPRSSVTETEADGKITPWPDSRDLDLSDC

Structure (SMILES) | inhibition
CCOC(=O)c1cc(-c2ccccc2)sc1NS(=O)(=O)c1ccc(Cl)cc1 | > 50%
CCOC(=O)c1c(NC(=O)CCc2ccccc2)sc2c1CCCC2 | > 50%
CCOC(=O)c1c(NC(=O)C23CC4CC(CC(C4)C2)C3)sc2c1CCCC2 | > 50%
Cc1cc(C(=O)NC(C)c2ccccc2)c(C)n1-c1ccccc1 (stereo not given) | > 50%
Cc1ccc(Cn2nc(C(=O)N[C@@H]3C(C)(C)[C@@H]4CC[C@@]3(C)C4)cc2-c2ccc(Cl)c(C)c2)cc1 | > 50%
CCOC(=O)c1c(NS(=O)(=O)c2ccc(Cl)cc2)sc2c1CCCC2 | > 50%
CCc1c(C(=O)Nc2cccc3ccccc23)cc(C)n1-c1ccccc1 | > 50%
Cc1cc(C(=O)Nc2cccc3ccccc23)c(C)n1-c1ccccc1 | > 50%
Cc1cc(C(=O)NC23CC4CC(CC(C4)C2)C3)c(C)n1-c1ccccc1 | > 50%
CCc1c(C(=O)NC(C)c2ccccc2)cc(C)n1-c1ccccc1 (stereo not given) | > 50%
CCOC(=O)c1cc(-c2ccccc2)sc1NC(=O)c1ccc2ccccc2c1 | > 50%
CCOC(=O)c1cc(-c2ccccc2)sc1NS(=O)(=O)c1ccccc1 | > 50%
CCOC(=O)c1c(NC(=O)c2cccc3ccccc23)sc2c1CCCC2 | > 50%
CCOC(=O)c1cc(-c2ccccc2)sc1NS(=O)(=O)c1cccc2ccccc12 | > 50%
CCc1c(C(=O)O)cc(C)n1-c1ccccc1 | > 50%
Cc1cc(C(=O)NCCc2ccccc2)c(C)n1-c1ccccc1 | > 50%

system: HEK293; assay: Selectivity index, ratio of Ki for human CB1 receptor expressed in HEK293 cell membranes to Ki for human CB2 receptor expressed in HEK293 cell membranes; format: cell-based; conditions: not given

Structure (SMILES) | Ratio Ki
CCOC(=O)c1c(NC(=O)CCc2ccccc2)sc2c1CCCC2 | > 89.4
CCOC(=O)c1c(NC(=O)C23CC4CC(CC(C4)C2)C3)sc2c1CCCC2 | 469 to 500
Cc1cc(C(=O)NC(C)c2ccccc2)c(C)n1-c1ccccc1 (stereo not given) | 4.8
CCc1c(C(=O)Nc2cccc3ccccc23)cc(C)n1-c1ccccc1 | 25
Cc1cc(C(=O)Nc2cccc3ccccc23)c(C)n1-c1ccccc1 | 3.76
Cc1cc(C(=O)NC23CC4CC(CC(C4)C2)C3)c(C)n1-c1ccccc1 | 68.3
CCc1c(C(=O)NC(C)c2ccccc2)cc(C)n1-c1ccccc1 (stereo not given) | 6.92
CCOC(=O)c1c(NC(=O)c2cccc3ccccc23)sc2c1CCCC2 | 80 to 81.7
Cc1cc(C(=O)NCCc2ccccc2)c(C)n1-c1ccccc1 | 10.2

target: Cannabinoid receptor 1 (CB1) (Homo sapiens, UniProt P21554); assay: Displacement of [3H]-CP-55940 from human CB1 receptor expressed in HEK293 cell membranes at 1 to 10 uM after 90 mins relative to control; conditions: membranes of HEK293 cells expressing human CB1 receptor, probe [3H]-CP-55940
Sequence (P21554 whole entry): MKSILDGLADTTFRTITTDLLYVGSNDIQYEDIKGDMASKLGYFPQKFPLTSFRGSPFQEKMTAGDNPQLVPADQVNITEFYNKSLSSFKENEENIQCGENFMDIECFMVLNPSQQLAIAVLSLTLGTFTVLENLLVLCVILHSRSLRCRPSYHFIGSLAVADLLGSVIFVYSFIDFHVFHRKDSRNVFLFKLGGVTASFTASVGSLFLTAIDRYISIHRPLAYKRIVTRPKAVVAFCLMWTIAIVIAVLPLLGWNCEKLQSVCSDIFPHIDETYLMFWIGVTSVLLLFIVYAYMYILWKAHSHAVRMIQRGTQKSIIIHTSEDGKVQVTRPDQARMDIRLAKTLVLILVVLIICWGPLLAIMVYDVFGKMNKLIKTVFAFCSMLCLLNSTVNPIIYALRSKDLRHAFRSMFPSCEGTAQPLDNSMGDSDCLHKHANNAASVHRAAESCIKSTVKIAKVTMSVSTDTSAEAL

Structure (SMILES) | inhibition at 1.5 h, up to 10 µM
CCOC(=O)c1cc(-c2ccccc2)sc1NS(=O)(=O)c1ccc(Cl)cc1 | > 50%
CCOC(=O)c1c(NC(=O)CCc2ccccc2)sc2c1CCCC2 | > 50%
CCOC(=O)c1c(NC(=O)C23CC4CC(CC(C4)C2)C3)sc2c1CCCC2 | > 50%
Cc1cc(C(=O)NC(C)c2ccccc2)c(C)n1-c1ccccc1 (stereo not given) | > 50%
Cc1ccc(Cn2nc(C(=O)N[C@@H]3C(C)(C)[C@@H]4CC[C@@]3(C)C4)cc2-c2ccc(Cl)c(C)c2)cc1 | > 50%
CCOC(=O)c1c(NS(=O)(=O)c2ccc(Cl)cc2)sc2c1CCCC2 | > 50%
CCc1c(C(=O)Nc2cccc3ccccc23)cc(C)n1-c1ccccc1 | > 50%
Cc1cc(C(=O)Nc2cccc3ccccc23)c(C)n1-c1ccccc1 | > 50%
Cc1cc(C(=O)NC23CC4CC(CC(C4)C2)C3)c(C)n1-c1ccccc1 | > 50%
CCc1c(C(=O)NC(C)c2ccccc2)cc(C)n1-c1ccccc1 (stereo not given) | > 50%
CCOC(=O)c1cc(-c2ccccc2)sc1NC(=O)c1ccc2ccccc2c1 | > 50%
CCOC(=O)c1cc(-c2ccccc2)sc1NS(=O)(=O)c1ccccc1 | > 50%
CCOC(=O)c1c(NC(=O)c2cccc3ccccc23)sc2c1CCCC2 | > 50%
CCOC(=O)c1cc(-c2ccccc2)sc1NS(=O)(=O)c1cccc2ccccc12 | > 50%
CCc1c(C(=O)O)cc(C)n1-c1ccccc1 | > 50%
Cc1cc(C(=O)NCCc2ccccc2)c(C)n1-c1ccccc1 | > 50%

target: T1, Cannabinoid receptor 2; assay: Inverse agonist activity at human CB2 receptor expressed in CHO-K1 cells assessed as increase in NKH-477-induced intracellular cAMP levels after 30 mins by luminescence assay; format: functional, cell-based; conditions: not given
Summary of the method: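 CHO-K1 cells stably overexpressing human CB2, plated 30,000 cells/well and held overnight at 37 °C, 5% CO2. Compounds were added with NKH-477 (water-soluble forskolin analogue; 3x of 25µM solution) for 30 min at 37°C. cAMP was read by enzyme-fragment-complementation chemiluminescence. Values are normalized to NKH-477 alone as 100% response. Three independent experiments, triplicate.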

Structure (SMILES) | Activity
Cc1cc(C(=O)NC23CC4CC(CC(C4)C2)C3)c(C)n1-c1ccccc1 | Active

target: T1, Cannabinoid receptor 2; conditions: not given

Structure (SMILES) | IC50
CCOC(=O)c1c(NC(=O)C23CC4CC(CC(C4)C2)C3)sc2c1CCCC2 | 475 nM
Cc1cc(C(=O)NC23CC4CC(CC(C4)C2)C3)c(C)n1-c1ccccc1 | 109 nM

target: T1, Cannabinoid receptor 2; assay: Displacement of [3H]-CP-55940 from human CB2 receptor expressed in HEK293 cell membranes after 90 mins by radioligand binding assay; conditions: not given
Summary of the method: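 Compounds were screened at 1 and 10 µM; those displacing over 50% were run at 0.1nM–10µM. Ki by Cheng-Prusoff from IC50. At least three experiments, duplicate.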

Structure (SMILES) | Ki
CCOC(=O)c1cc(-c2ccccc2)sc1NS(=O)(=O)c1ccc(Cl)cc1 | > 10000 nM
CCOC(=O)c1c(NC(=O)CCc2ccccc2)sc2c1CCCC2 | 112 nM
CCOC(=O)c1c(NC(=O)C23CC4CC(CC(C4)C2)C3)sc2c1CCCC2 | 2.15 nM
Cc1cc(C(=O)NC(C)c2ccccc2)c(C)n1-c1ccccc1 (stereo not given) | 546 nM
CCOC(=O)c1c(NS(=O)(=O)c2ccc(Cl)cc2)sc2c1CCCC2 | > 10000 nM
CCc1c(C(=O)Nc2cccc3ccccc23)cc(C)n1-c1ccccc1 | 20 nM
Cc1cc(C(=O)Nc2cccc3ccccc23)c(C)n1-c1ccccc1 | 84.2 nM
Cc1cc(C(=O)NC23CC4CC(CC(C4)C2)C3)c(C)n1-c1ccccc1 | 7.59 nM
CCc1c(C(=O)NC(C)c2ccccc2)cc(C)n1-c1ccccc1 (stereo not given) | 540 nM
CCOC(=O)c1cc(-c2ccccc2)sc1NC(=O)c1ccc2ccccc2c1 | > 10000 nM
CCOC(=O)c1cc(-c2ccccc2)sc1NS(=O)(=O)c1ccccc1 | > 10000 nM
CCOC(=O)c1c(NC(=O)c2cccc3ccccc23)sc2c1CCCC2 | 16.8 nM
CCOC(=O)c1cc(-c2ccccc2)sc1NS(=O)(=O)c1cccc2ccccc12 | > 10000 nM
CCc1c(C(=O)O)cc(C)n1-c1ccccc1 | > 10000 nM
Cc1cc(C(=O)NCCc2ccccc2)c(C)n1-c1ccccc1 | 584 nM

target: Cannabinoid receptor 1 (Homo sapiens, UniProt P21554); assay: Displacement of [3H]-CP-55940 from human CB1 receptor expressed in HEK293 cell membranes after 90 mins by radioligand binding assay; conditions: not given
Sequence (P21554 whole entry): as above

Structure (SMILES) | Ki
CCOC(=O)c1cc(-c2ccccc2)sc1NS(=O)(=O)c1ccc(Cl)cc1 | > 10000 nM
CCOC(=O)c1c(NC(=O)CCc2ccccc2)sc2c1CCCC2 | > 10000 nM
CCOC(=O)c1c(NC(=O)C23CC4CC(CC(C4)C2)C3)sc2c1CCCC2 | 1010 nM
Cc1cc(C(=O)NC(C)c2ccccc2)c(C)n1-c1ccccc1 (stereo not given) | 2620 nM
CCOC(=O)c1c(NS(=O)(=O)c2ccc(Cl)cc2)sc2c1CCCC2 | > 10000 nM
CCc1c(C(=O)Nc2cccc3ccccc23)cc(C)n1-c1ccccc1 | 505 nM
Cc1cc(C(=O)Nc2cccc3ccccc23)c(C)n1-c1ccccc1 | 317 nM
Cc1cc(C(=O)NC23CC4CC(CC(C4)C2)C3)c(C)n1-c1ccccc1 | 518 nM
CCc1c(C(=O)NC(C)c2ccccc2)cc(C)n1-c1ccccc1 (stereo not given) | 3740 nM
CCOC(=O)c1cc(-c2ccccc2)sc1NC(=O)c1ccc2ccccc2c1 | > 10000 nM
CCOC(=O)c1cc(-c2ccccc2)sc1NS(=O)(=O)c1ccccc1 | > 10000 nM
CCOC(=O)c1c(NC(=O)c2cccc3ccccc23)sc2c1CCCC2 | 1370 nM
CCOC(=O)c1cc(-c2ccccc2)sc1NS(=O)(=O)c1cccc2ccccc12 | > 10000 nM
CCc1c(C(=O)O)cc(C)n1-c1ccccc1 | > 10000 nM
Cc1cc(C(=O)NCCc2ccccc2)c(C)n1-c1ccccc1 | 5930 nM

target: T1, Cannabinoid receptor 2; assay: Antagonist activity at human CB2 receptor expressed in CHO-K1 cells assessed as increase in NKH-477-induced intracellular cAMP levels preincubated for 15 mins followed by JWH-133 addition after 30 mins by luminescence assay; format: functional, cell-based; conditions: not given

Structure (SMILES) | Activity
Cc1cc(C(=O)NC23CC4CC(CC(C4)C2)C3)c(C)n1-c1ccccc1 | Active

Source: ChEMBL document CHEMBL3865825, “Discovery of novel Tetrahydrobenzo[b]thiophene and pyrrole based scaffolds as potent and selective CB2 receptor ligands: The structural elements controlling binding affinity, selectivity and functionality” (Eur J Med Chem, 2016)
